From publication PMC8785363 (Leukemia, 2019)

Columns and labels:
Human serum protein = Human serum protein binding; format: in vitro ADME; details: 22 h incubation with the serum, mean ± SD, triplicate
[1] = tested on: T cells from healthy donors; assay: Toxicity toward T cells from healthy donors; format: cell-based, human; details: n=3
[2] = tested on: B cells from healthy donors; assay: Toxicity toward B cells from healthy donors; format: cell-based, human; details: n=3
primary CLL cells [3] = assay: Mitochondrial outer membrane permeabilization; format: cell-based, human; details: read-out: IC50 for MOMP induction; 24 h, DiOC6(3) staining; mean ± SD in 15 CLL samples
Bcl-2 = assay: Immunoblot of Bcl-2 protein level in CLL cells; format: cell-based, human; details: 24 h
FBS protein = FBS protein binding; format: in vitro ADME, bovine; details: 22 h incubation with the serum; mean ± SD, triplicate
[4] = human serum and fetal bovine serum; cited from earlier work
primary CLL cells [5] = assay: Protein synthesis by [3H]leucine incorporation in primary CLL cells; format: cell-based, human; details: primary CLL samples, 4 h after exposure
Bcl-XL = assay: Immunoblot of Bcl-XL protein level in CLL cells; format: cell-based, human
How it was run: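 Primary CLL cells from patients (informed consent) exposed to test compound, then immunoblotted for Bcl-XL alongside Mcl-1, Bcl-2 and PARP. Cleaved PARP served as the apoptosis marker. Three CLL patient samples were run, and one representative blot is shown.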

Mcl-1 = assay: Immunoblot of Mcl-1 protein level in CLL cells; format: cell-based, human; details: 24 h
primary CLL cells [6] = assay: Induction of apoptosis / cell death in primary CLL cells; format: cell-based, human
[7] = Human serum protein binding; format: in vitro ADME; details: human
FBS protein binding = format: in vitro ADME, bovine; details: bovine

## CC(/C=C/C(C)=C/[C@@H]1Cc2nc(cs2)CC[C@@H](N)CC(=O)O[C@@H](C)C/C(C)=C/C=C\C(=O)O1)=C\CN(C)C [Compound 3, des-methyl PatA]
Human serum protein
  Human serum protein binding (%) Fraction Bound: 86.7 ± 4.7%
  Human serum protein binding (%) Recovery: 54.0 ± 2.6%
[1]
  toxicity to normal T cells compared with CLL cells / PatA: significantly lower toxicity
[2]
  toxicity to normal B cells compared with CLL cells / PatA: significantly lower toxicity

## CC(/C=C/C(C)=C/[C@@H]1Cc2nc(cs2)CCCCC(=O)O[C@@H](C)C/C(C)=C/C=C\C(=O)O1)=C\CN(C)C [DMDA PatA (2), des-methyl, des-amino PatA]
Primary CLL cells [3]
  IC50: 4920 ± 1400 nM
Human serum protein
  Human serum protein binding (%) Fraction Bound: 99.6 ± 0.1%
  Human serum protein binding (%) Recovery: 38.1 ± 7.5%
Human serum protein; listed as DMDAPatA
  Human serum protein binding (%) Fraction Bound: 99.7%
  Human serum protein binding (%) Recovery: 31.4%
Bcl-2
  effect on Bcl-2 expression: without affecting the expression
FBS protein
  FBS protein binding (%) Fraction Bound: 99.1 ± 0.1%
  FBS protein binding (%) Recovery: 78.3 ± 2.7%
[4]
  stability in human serum compared with fetal bovine serum: similar
Primary CLL cells [5]
  inhibition of protein synthesis ([3H]leucine incorporation): inhibited protein synthesis
Bcl-XL
  effect on Bcl-XL expression: without affecting the expression
Mcl-1
  effect on Mcl-1 protein level: reduced levels
Primary CLL cells [6]; CLL cells in media with 10% autologous patient plasma
  times less potent than PatA: about 30 times
Primary CLL cells [6]; read-out: IC50 in one sample with 19% del11q, single CLL sample with 19% del11q
  IC50: 4.32 µM

## CC(/C=C/C(C)=C/[C@@H]1Cc2nc(cs2)[C@@H](C)C[C@@H](N)CC(=O)O[C@@H](C)C/C(C)=C/C=C\C(=O)O1)=C\CN(C)C [PatA (1), Pateamine A, reference compound]
[7]
  recovery at 22 h: 80.4 ± 12.8%
[7]; serum
  fraction unbound at 22 h: 0.026
FBS protein binding; FBS protein binding (%) Recovery, 22 h incubation with the serum, mean ± SD, triplicate
  recovery at 22 h: 86.2%
FBS protein binding; serum
  fraction unbound at 22 h: 0.013
FBS protein
  FBS protein binding (%) Recovery: 86.3 ± 4.3%
Primary CLL cells [6]; Homo sapiens, CLL cell, 24 h, read-out: IC50, μM 10% FBS
  IC50: 0.13 ± 0.08 µM
Primary CLL cells [6]; Homo sapiens, CLL cell, 24 h, read-out: IC50, μM 10% Plasma
  IC50: 0.12 ± 0.09 µM
